In general, inhibition refers to the change of the read-out against control, counted positive when it falls.

The whole screen tested about 330,000 compounds, of which about 2,400 (0.73%) were called active. The calls were made as follows: active = inhibition of at least 40% at 20 µM; inactive = the rest. What follows is part of a selection rich in actives, with near analogues and random picks from the rest.

Sequence of Apoptotic protease-activating factor 1 (Homo sapiens) (O14727 whole entry, looked up): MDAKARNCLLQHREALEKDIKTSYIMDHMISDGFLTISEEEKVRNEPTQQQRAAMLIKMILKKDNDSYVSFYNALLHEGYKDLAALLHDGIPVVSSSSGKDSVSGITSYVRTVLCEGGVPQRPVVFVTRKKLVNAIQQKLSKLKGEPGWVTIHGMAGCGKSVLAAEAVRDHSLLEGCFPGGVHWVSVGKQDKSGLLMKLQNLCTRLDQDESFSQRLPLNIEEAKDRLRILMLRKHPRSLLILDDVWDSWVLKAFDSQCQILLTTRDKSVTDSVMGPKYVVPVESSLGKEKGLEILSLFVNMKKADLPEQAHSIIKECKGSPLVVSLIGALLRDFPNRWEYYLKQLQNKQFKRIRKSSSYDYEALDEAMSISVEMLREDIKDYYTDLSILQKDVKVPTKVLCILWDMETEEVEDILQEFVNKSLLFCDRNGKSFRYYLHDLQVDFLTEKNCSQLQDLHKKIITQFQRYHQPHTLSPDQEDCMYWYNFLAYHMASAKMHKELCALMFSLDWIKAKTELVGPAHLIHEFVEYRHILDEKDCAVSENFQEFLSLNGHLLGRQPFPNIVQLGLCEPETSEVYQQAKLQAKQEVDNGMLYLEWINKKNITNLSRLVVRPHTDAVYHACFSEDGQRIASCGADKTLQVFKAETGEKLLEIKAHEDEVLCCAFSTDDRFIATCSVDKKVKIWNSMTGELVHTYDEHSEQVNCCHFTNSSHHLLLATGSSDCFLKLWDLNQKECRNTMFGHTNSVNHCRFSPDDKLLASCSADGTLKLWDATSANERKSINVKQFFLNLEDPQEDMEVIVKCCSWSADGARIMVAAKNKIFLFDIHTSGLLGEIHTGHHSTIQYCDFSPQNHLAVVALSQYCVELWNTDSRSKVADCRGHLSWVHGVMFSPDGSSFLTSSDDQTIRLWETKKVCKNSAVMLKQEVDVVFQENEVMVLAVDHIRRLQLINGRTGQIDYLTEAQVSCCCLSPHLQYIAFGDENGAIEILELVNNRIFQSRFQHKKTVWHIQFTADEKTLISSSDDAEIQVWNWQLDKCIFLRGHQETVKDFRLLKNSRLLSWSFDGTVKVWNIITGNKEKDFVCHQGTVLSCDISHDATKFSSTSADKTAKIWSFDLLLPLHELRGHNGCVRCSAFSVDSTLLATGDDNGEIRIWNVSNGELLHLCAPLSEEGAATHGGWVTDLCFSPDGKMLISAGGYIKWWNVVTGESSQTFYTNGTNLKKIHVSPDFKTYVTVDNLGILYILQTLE

The test deals with Apoptotic protease-activating factor 1 (Homo sapiens) (UniProt O14727). Description: blockers of Apaf-1-driven caspase-3 activation – biochemical, DEVD-Rh110 fluorescence, uHTS, primary screen (AID 489030).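 Also: plate controls were DMSO wells for no effect and DEVD-CHO caspase inhibitor wells for full effect.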 The following applies: reconstituted apoptosome caspase-3 activity, at 20 µM, stronger effect = higher value. An outline of the steps:
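System: reconstituted apoptosome with Apaf-1, cytochrome c, caspase-9, procaspase-3, dATP; Signal: Rh110 fluorescence intensity; Schedule: 30 min compound preincubation, 50 min activation, room temperature; Reagent: cytochrome c trigger plus (Z-DEVD)2-Rh110 caspase-3 substrate.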
As to `CC(=O)c1ccc(S(=O)(=O)Nc2ccc(C(=O)NCC(c3ccccc3)N(C)C)cc2)cc1` (configuration not stated), the inhibition is -18.1% (inactive).

`COc1ccc(N2CCN(c3ccc([N+](=O)[O-])nc3)CC2)cc1`: the inhibition was -5.77% (inactive).

Turning to `O=C(NCc1cccs1)c1cc(-c2ccccn2)nc2ccc(Br)cc12`, the inhibition is 5.9% (inactive).

For the molecule `COc1cccc(C(=O)NCCS(=O)(=O)NCC2CCCO2)c1` (configuration not stated), the inhibition was -2.68% (inactive).

On to `CCN1C(=O)c2cccc3c(N)ccc1c23`, for which the inhibition is 97.1% (active).

Take `CCCNC(=O)c1ccc(N2CCC3(CC2)CC(c2cccc(Br)c2)=NO3)c(NC(=O)c2ccco2)c1`: the inhibition was 14.2% (inactive).

`CC(=O)Nc1ccc(Nc2cc(C)nc(Nc3ccc(NC(C)=O)cc3)n2)cc1`: the inhibition is 46.2% (active).

Regarding `CCn1cc(CN2CCC(C(=O)Nc3cccc(-c4cccc(Cl)c4)c3)CC2)cn1`, the inhibition is 33.8% (inactive).

For the molecule `Cc1ccc2c(c1)C1CN(C)CCC1N2S(=O)(=O)c1cccc(F)c1` (configuration not stated), the inhibition was 1.11% (inactive).

For `COc1ccccc1-c1sc2ccccc2c1-c1ccc(C(C)=O)cc1`, the inhibition was 21.9% (inactive).

On to `c1ccc(-c2cc(N3CCCCC3)c3ccccc3n2)cc1`, for which the inhibition was -0.639% (inactive).

As to `OCCN1CCOCCOCCN(CCO)CCN(CCO)CC1`, the inhibition was -5.95% (inactive).

`NS(=O)(=O)c1ccc(N2C(=O)C3C4CC(C(Br)C4Br)C3C2=O)cc1` (configuration not stated): the inhibition was 4.73% (inactive).

Turning to `Oc1c(C=Nc2cccc3nsnc23)ccc2ccccc12`, the inhibition was 95.8% (active).

As for `COc1ccc(-n2nnnc2SCC(=O)c2ccc(OC)c(OC)c2)cc1`, the inhibition was 1% (inactive).

Take `COc1ccc2sc(N(CCCN(C)C)C(=O)c3ccc(S(=O)(=O)N(C)C4CCCCC4)cc3)nc2c1`: the inhibition was 24% (inactive).

On to `CN(CCc1cn[nH]c1)C(=O)CC1C(=O)NCCN1Cc1cccc(Oc2ccccc2)c1` (configuration not stated), for which the inhibition was 13% (inactive).

`O=Cc1c(Cl)cccc1Cl`: the inhibition is -4.79% (inactive).

Consider `CN(CC(=O)Nc1ccccc1Cl)C(=O)c1ccccc1SCC(=O)N1CCCC1`, for which the inhibition is -3.37% (inactive).

As for `CCOC(=O)Nc1ccc2c(c1)N(C(=O)CN1CCN3CCCC3C1)c1ccccc1CC2` (configuration not stated), the inhibition is -1.68% (inactive).

Consider `Cc1ccc(S(=O)(=O)c2c(N)n(C)c3nc4ccccc4nc23)cc1`, for which the inhibition is -405% (inactive).

Consider `CCOC(=O)CN1CCC(c2ccccc2)CC1`, for which the inhibition is -14.9% (inactive).

In the case of `C=C(C)CSc1nc(N)c2c3c(sc2n1)CCC3`, the inhibition is -16.8% (inactive).

Consider `CC(=O)c1ccc(NC(=O)CSc2nc3ccccc3c(=O)n2CCCN2CCOCC2)cc1`, for which the inhibition is 2.62% (inactive).

Consider `O=C(Cc1cc(=O)[nH][nH]1)N/N=C/c1ccccc1[N+](=O)[O-]`, for which the inhibition was 40.8% (active).

Regarding `c1ccc(CSc2nnc(-c3ccco3)c(-c3ccco3)n2)cc1`, the inhibition was 49.6% (active).

`CCCNC(=O)Nc1ccccc1C(=O)Nc1ccc(OC)cc1`: the inhibition is 11.1% (inactive).

`c1ccc(-n2nc3ccccc3n2)cc1`: the inhibition was 2.62% (inactive).

For `COc1cc(/C=C2/C(=O)NN(c3cccc(Cl)c3)C2=O)cc(Br)c1O`, the inhibition was 5.53% (inactive).

For `CCC(=O)Nc1ccc2nn(-c3ccc(F)cc3)nc2c1`, the inhibition was 17.5% (inactive).

As to `CN(C)CCCN(C(=O)c1ccc(S(=O)(=O)N2CCCCCC2)cc1)c1nc2ccc(Br)cc2s1`, the inhibition was 60.4% (active).

In the case of `COc1cc(/C=N/NC(=O)c2ccoc2C)ccc1OCCN1CCCCC1`, the inhibition is 10.2% (inactive).

Consider `O=C(NC1CCCC1)C(c1c(F)cccc1Cl)N(C(=O)c1csnn1)C1CC1` (configuration not stated), for which the inhibition is 6.38% (inactive).

For `CCN(CC)CCCSc1nc2ccccc2s1`, the inhibition was -0.516% (inactive).

`O=[N+]([O-])c1ccc(N(CCO)Cc2ccccc2)c([N+](=O)[O-])c1`: the inhibition is 5.52% (inactive).

On to `CCCCc1nc2cc(C(=O)N3CCCCC3CCO)ccc2o1` (configuration not stated), for which the inhibition is 5.2% (inactive).

For `O=C(Nc1cccc(Cl)c1Cl)c1ccccc1NC(=O)C1CC=CCC1C(=O)O` (configuration not stated), the inhibition was -3.06% (inactive).

`CCCCCCCCCCOC(=O)Cn1c(COc2ccc(C)cc2)[n+](C)c2ccccc21`: the inhibition is 77.7% (active).

Consider `COc1ccc(OC)c(C(c2nnnn2C(C)(C)C)N2CCc3ccccc3C2)c1` (configuration not stated), for which the inhibition is 11.5% (inactive).

For `CCOC(=O)N1CCC(NC(=O)CCc2cn(C)c3ccccc23)CC1`, the inhibition is 0.184% (inactive).

As to `CCOC(=O)Cn1nnnc1C`, the inhibition was -24.4% (inactive).

For `Cc1cc(NC(=O)C(C)SCC(=O)Nc2ccccc2N2CCCCC2)no1` (configuration not stated), the inhibition was 18.8% (inactive).

On to `CCCCc1nnc(NC(=O)CSc2nc(N)cc(=O)[nH]2)s1`, for which the inhibition was 20.3% (inactive).

`Cc1ccc(S(=O)(=O)N2CCN(C(=O)Cn3c(=O)cnc4ccccc43)CC2)c(C)c1`: the inhibition is -0.646% (inactive).

Take `CC(C)n1cnc2c(NCc3ccccc3)cc(N[C@@H](CO)Cc3ccccc3)cc21`: the inhibition was 94.5% (active).

On to `CC1CCc2[nH]c3ccc(C(=O)N(C)CC(=O)Nc4cccc(F)c4)cc3c2C1` (configuration not stated), for which the inhibition is 20.4% (inactive).

With `Cc1ccc2c(c1)C1CN(C)CCC1N2C(=S)Nc1ccc(OC(F)F)cc1` (configuration not stated), the inhibition was -7.03% (inactive).

Consider `COc1ccc2sc(-c3ccccc3OC)c(-c3ccc(OCCN4CCCC4)cc3)c2c1`, for which the inhibition was 73.4% (active).

On to `O=C(CN1CCN(C2CCCCC2)CC1)Nc1ccccc1N1CCCCC1`, for which the inhibition was 6.34% (inactive).

Consider `CCOC(=O)c1ccc(NC(=O)c2c(N)n(C)c(=O)[nH]c2=O)cc1`, for which the inhibition was -13.8% (inactive).

For `CC1=NN(c2ccc(Cl)c(C(=O)O)c2)C(=O)/C1=C/c1ccc(-c2ccccc2[N+](=O)[O-])o1`, the inhibition is 42.9% (active).

As to `CCC(=O)c1ccc(OCC(=O)Nc2ccc(N3CCCCC3)cc2)cc1`, the inhibition is -8.58% (inactive).

`C#CCOCCOCCOCCNc1nc(N2CCN(C(=O)CCCCCCCCCCNC(=O)[C@H](CCCCN)n3cc(C)nn3)CC2)nc(N2CCN(C(=O)CCCCCCCCCCNC(=O)[C@H](CO)n3cc(CCCSC)nn3)CC2)n1`: the inhibition is 59.7% (active).

For `OCCn1c(-c2ccccc2)csc1=Nc1ccccc1`, the inhibition was 16.7% (inactive).

As for `CCOc1ccc(N2CC(C(=O)NCc3ccccn3)CC2=O)cc1` (configuration not stated), the inhibition is 1.44% (inactive).

As for `COc1ccccc1C1C(C#N)=C(N)Oc2c1c(-c1ccccc1)nn2-c1ccccc1` (configuration not stated), the inhibition is 42.2% (active).

Regarding `O=C(NN1C(=O)C2C3C=CC(C4CC34)C2C1=O)c1ccc(Cl)cc1` (configuration not stated), the inhibition was 5.04% (inactive).

(Values after PubChem BioAssay AID489030 (Sanford-Burnham Center for Chemical Genomics, 2010).)
